Consider eight compounds from ChEMBL document CHEMBL1126688, “Interphenylene 7-oxabicyclo[2.2.1]heptane oxazoles. Highly potent, selective, and long-acting thromboxane A2 receptor antagonists” (J Med Chem, 1993).

pIC50, pKd: −log10 of the molar value.

The term logP denotes a log measure of how a compound divides between an organic and an aqueous phase. The low end stands for lower lipophilicity, the high end for higher lipophilicity. A word on the pKd: it is −log10 of the Kd, conventionally taken in molar units. A higher pKd goes with a low Kd.

Data set [1] is described as follows: Partition coefficient (logP). Type of data set: physicochemical. Particulars: octanol/water. In short, it runs like this:
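log P came from reversed-phase TLC Rm values on C18 plates. Eluent was acetone in 0.5 M aqueous KBr, buffered with 0.25 N triethylammonium phosphate to pH 7.3. Values were converted with a calibration curve built from shake-flask partition coefficients (pH 7.0) of seven oxabicycloheptane compounds spanning a range of lipophilicities.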

Data set [2] relates to Mus musculus. As to the kind of experiment: In vivo duration of action required to prevent death in mice, after iv administration of U-46619 (2 mg/kg) at 10 mg/kg po administration of compound.
In data set [3] the test system is Mus musculus. As to the kind of experiment: In vivo duration of action required to prevent death in mice, after i.v. administration of U-46619 (2 mg/kg) at 0.2 mg/kg p.o. The conditions noted are these: po.
For data set [4], the target named is T1, Thromboxane A2 receptor (Homo sapiens, UniProt P21731).
T1 sequence (P21731 whole entry): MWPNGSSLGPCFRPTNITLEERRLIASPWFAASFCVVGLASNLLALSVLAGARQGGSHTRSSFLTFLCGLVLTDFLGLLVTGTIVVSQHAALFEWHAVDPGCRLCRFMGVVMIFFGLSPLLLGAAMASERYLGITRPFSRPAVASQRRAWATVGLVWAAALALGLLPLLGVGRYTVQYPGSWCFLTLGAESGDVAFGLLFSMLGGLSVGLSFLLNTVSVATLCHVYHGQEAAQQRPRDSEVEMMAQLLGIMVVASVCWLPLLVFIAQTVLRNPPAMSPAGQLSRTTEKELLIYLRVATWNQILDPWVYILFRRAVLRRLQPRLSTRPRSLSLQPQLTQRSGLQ
The data set can be described thus: Inhibitory binding activity against TXA2 receptor in human platelet membrane, using [3H]-SQ 29548 as the radioligand. The method in brief:
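Competition binding of [3H]-SQ 29,548 to TxA2 receptors in human platelet membranes, measured as inhibition of specific binding. Kd (inhibition constant) was calculated from each compound's I50 value. A slope factor is also reported.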

The species entered for data set [5] is Homo sapiens. The data set can be described thus: Inhibitory activity against platelet aggregation, induced by U-46619 in human platelet rich plasma. Type of data set: functional. The method in brief: (§1)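 Human platelet-rich plasma. Aggregation was induced by exogenous arachidonic acid or by the TxA2 mimetic U-46,619, each at a single fixed agonist level. I50 was taken as the antagonist concentration giving 50% inhibition of aggregation.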

The species named for data set [6] is Homo sapiens. As to the kind of experiment: Inhibitory activity against platelet aggregation, induced by arachidonic acid in human platelet rich plasma. The class given is functional. In short, it runs like this:
as §1

Regarding `O=C(O)CCc1ccccc1CC1C2CCC(O2)C1c1nc(C(=O)NCCCCC2CCCCC2)co1` (stereo not drawn), in data set [1], the logP is 3.93. Moreover, the T50 in data set [2] came out at 49.6 h; in data set [3], 22.5 h.

In the case of `CCCCCNC(=O)c1coc(C2C3CCC(O3)C2Cc2ccccc2CCC(=O)O)n1` (stereo not drawn) [BMS-180291], the logP in data set [1] came to 1.61. Further, the pKd in data set [4] was 8.40. For the same compound, the T50 was determined as 29.4 h in data set [2] and 14.4 h in data set [3]. Also, the pIC50 in data set [5] (read-out: I50) was 7.68.

In data set [1], `O=C(O)CCc1ccccc1CC1C2CCC(O2)C1c1nc(C(=O)NCCCCc2ccccc2)co1` (stereo not drawn) yielded a logP of 1.8. The compound further showed a pKd in data set [4] of 9.52. Also, the pIC50 in data set [6] (read-out: I50) is 8.40; in data set [5] (read-out: I50), 7.89. The same compound yielded a T50 in data set [3] of 20 h.

In data set [1], `O=C(O)CCc1ccccc1CC1C2CCC(O2)C1c1nc(C(=O)NCCc2ccc(Cl)cc2)co1` (stereo not drawn) came in with a logP of 1.55. In data set [4], the pKd is 8.89. The T50 worked out at 38.7 h in data set [2] and 22.7 h in data set [3]. Moreover, the results for the pIC50 in data set [6] (read-out: I50) and in data set [5] (read-out: I50) were 8.40 and 7.85, respectively.

In data set [1], `O=C(O)CCc1ccccc1CC1C2CCC(O2)C1c1nc(C(=O)NCCc2ccccc2)co1` (stereo not drawn) gave a logP of 0.98. The pKd in data set [4] is 9.15. Besides, the pIC50 in data set [6] (read-out: I50) is 8.05; in data set [5] (read-out: I50), 7.52. The same compound gave a T50 in data set [3] of 4 h.

In data set [1], `O=C(O)CCc1ccccc1CC1C2CCC(O2)C1c1nc(C(=O)NCCCCc2ccc(F)cc2)co1` (stereo not drawn) had a logP of 2.17. Moreover, in data set [4], the pKd is 8.41. Besides, the pIC50 in data set [6] (read-out: I50) was 8.40; in data set [5] (read-out: I50), 7.96. In data set [3], this compound came in with a T50 of 22.5 h.

Take `CCCCCCCNC(=O)c1coc(C2C3CCC(O3)C2Cc2ccccc2CCC(=O)O)n1` (stereo not drawn): in data set [1], the logP amounted to 2.88. For the same compound, in data set [4], the pKd was 9.70. Besides, the T50 is 27.4 h in data set [2] and 9.5 h in data set [3].

Compound `C#CCCCCCNC(=O)c1coc(C2C3CCC(O3)C2Cc2ccccc2CCC(=O)O)n1` (stereo not drawn) registered a logP in data set [1] of 0.87. In data set [4], this compound gave a pKd of 8.33. Besides, the pIC50 in data set [6] (read-out: I 50) is 7.85; in data set [5] (read-out: I 50), 7.51. This compound also had a T50 in data set [3] of 11.1 h.
